In ChEMBL document CHEMBL1127629, “Design and synthesis of RNA-specific groove-binding cations: implications for antiviral drug design” (J Med Chem, 1994):

Assays:
Format in all cases: nucleic-acid assay
[1] = tested on: Nucleic Acid; assay: Evaluated for thermal denaturation at pH 6.3 against poly(A)-poly(dt) synthetic DNA oligonucleotide
In short: (§1)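 Polymer (poly(A)·poly(U) or poly(dA)·poly(dT)) at 1.0×10^-4 M in MES buffer (0.01 M MES, 0.001 M EDTA, 0.1 M NaCl), pH set with NaOH to the listed value. Compound added to a final drug:polymer phosphate ratio of 0.3. Absorbance at 260 nm followed while heating at 0.5 °C/min in 1-cm cells. ΔTm is the Tm shift of the complex versus the free polymer.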

[2] = tested on: Nucleic Acid; assay: Evaluated for thermal denaturation at pH 6.3 against poly(A)-poly(U) synthetic RNA oligonucleotide; in short: as §1
[3] = tested on: Nucleic Acid; assay: Evaluated for thermal denaturation at pH 3.9 against poly(A)-poly(dt) synthetic DNA oligonucleotide; in short: as §1
[4] = tested on: Nucleic Acid; assay: Evaluated for thermal denaturation at pH 3.9 against poly(A)-poly(U) synthetic RNA oligonucleotide; in short: as §1
[5] = tested on: Nucleic Acid; assay: Evaluated for thermal denaturation at pH 4.9 against poly(A)-poly(U) syntheticRNA oligonucleotide; in short: as §1
[6] = tested on: Nucleic Acid; assay: Evaluated for thermal denaturation at pH 4.9 against poly(A)-poly(dt synthetic DNA oligonucleotide; in short: as §1
[7] = tested on: Nucleic Acid; assay: Thermal denaturation at pH 6.3 against poly(A)-poly(U) synthetic RNA oligonucleotide; in short: as §1
[8] = tested on: Nucleic Acid; assay: Thermal denaturation at pH 4.9 against poly(A)-poly(dt) synthetic DNA oligonucleotide; in short: as §1

Row | Compound | ΔTm [1] | ΔTm [2] | ΔTm [3] | ΔTm [4] | ΔTm [5] | ΔTm [6] | ΔTm [7] | ΔTm [8]
1 | OC1CCN(Cc2ccc(CN3CCC(O)CC3)cc2)CC1 | 0 | 0 |  |  |  |  |  | 
2 | CN1CCN(CCCN2CCN(C)CC2)CC1 | 0 | 0 | 0 | 11 | 1.3 | 0 |  | 
3 | c1cc(CN2CCC(N3CCCCC3)CC2)cc(CN2CCC(N3CCCCC3)CC2)c1 | 3.3 | 8 |  |  |  |  |  | 
4 | c1cnc(N2CCN(Cc3cccc(CN4CCN(c5ncccn5)CC4)c3)CC2)nc1 | 0 | 0 |  |  | 0 | 0 |  | 
5 | c1cc(CN2CCN(Cc3ccc(CN4CCNCC4)cc3)CC2)ccc1CN1CCNCC1 | 2.3 | 0 | 12 | 29.3 | 15.7 | 5.1 |  | 
6 | c1cc(CN2CCNCC2)ccc1CN1CCNCC1 | 0 | 0 |  |  |  |  |  | 
7 | OCC1CCCN(CCCN2CCCC(CO)C2)C1 (centres undefined) | 0 | 0.4 |  |  | 0.9 | 0 |  | 
8 | C1CCN(C2CCN(CCCN3CCC(N4CCCCC4)CC3)CC2)CC1 | 3.3 | 9.8 | 4.1 | 22.2 | 20.7 | 4.5 |  | 
9 | C1CCN(CCN2CCN(CCN3CCCCC3)CC2)CC1 | 0 | 0 |  |  | 0.3 | 0.2 |  | 
10 | c1cc(CN2CCC(C3=NCCN3)CC2)ccc1CN1CCC(C2=NCCN2)CC1 | 8.7 | 16.2 | 8.8 | 23.3 | 20.7 | 9.5 |  | 
11 | c1cnc(N2CCN(Cc3ccc(CN4CCN(c5ncccn5)CC4)cc3)CC2)nc1 | 0 | 0 |  |  | 0 | 0 |  | 
12 | C(CC1CCNCC1)CC1CCNCC1 | 0.1 | 0 |  |  | 1.2 | 0.7 |  | 
13 | C1CCN(C2CCN(CCN3CCN(CCN4CCC(N5CCCCC5)CC4)CC3)CC2)CC1 | 6.5 |  | 10.4 | 34.7 | 22.9 | 8.3 | 7.6 | 
14 | N#CC1CCN(CCCN2CCC(C#N)CC2)CC1 | 0 | 0 |  |  | 0 | 0 |  | 
15 | c1cc(CN2CCC(N3CCCCC3)CC2)ccc1CN1CCC(N2CCCCC2)CC1 | 3.5 | 8.1 | 5.6 | 17.7 | 15.4 |  |  | 6.7
16 | OCC1CCN(CCCN2CCC(CO)CC2)CC1 | 0 | 0.2 |  |  | 0.5 | 0.5 |  | 
17 | C(CN1CCC(C2=NCCN2)CC1)CN1CCC(C2=NCCN2)CC1 | 6.1 | 18.1 | 6.1 | 28.7 | 24.5 | 5.6 |  | 
18 | c1ccc(CN2CCN(CCCN3CCN(Cc4ccccc4)CC3)CC2)cc1 | 0 | 0 | 0.2 | 2.4 |  |  |  | 
19 | C1CCN(CCCN2CCCCC2)CC1 | 0 | 0 |  |  | 0 | 0 |  | 
